{"data": "Measured values pooled from the literature", "action": "inhibitor", "CDK7": "Cyclin-dependent kinase 7 (CDK7, Homo sapiens, UniProt P50613)", "CDK7 with cyclin H": "Cyclin-dependent kinase 7, with cyclin H (CDK7, Homo sapiens, UniProt P50613)", "note": "Protocols differ between the studies behind these lines."}
{"SMILES": "Cn1cnc(Br)c1C1=CN(c2ncnc3[nH]cnc23)CCS1", "target": "CDK7", "test": "enzyme activity, radiometric", "conditions": "50 nM", "inhibition": "21.6%"}
{"SMILES": "COC(=O)[C@H]1[C@H]2C[C@@H]3c4[nH]c5cc(OC)ccc5c4CCN3C[C@H]2C[C@@H](OC(=O)c2cc(OC)c(OC)c(OC)c2)[C@@H]1OC", "target": "CDK7 with cyclin H", "test": "enzyme activity, ADP detection", "conditions": "10 µM", "inhibition": "-37.8%"}
{"SMILES": "Cc1ccc(-n2nc(C(C)(C)C)cc2NC(=O)Nc2ccc(OCCN3CCOCC3)c3ccccc23)cc1", "target": "CDK7", "test": "enzyme activity", "conditions": "10 µM", "inhibition": "17%"}
{"SMILES": "Cc1ccc(Nc2nccc(N(C)c3ccc4c(C)n(C)nc4c3)n2)cc1S(N)(=O)=O", "target": "CDK7 with cyclin H", "test": "enzyme activity", "conditions": "10 µM", "inhibition": "34%"}
{"SMILES": "C=CC(=O)Nc1cc(Nc2nccc(Nc3cc(Cl)c(F)cc3C(C)(C)O)n2)c(OC)cc1N1CC[C@@H](N(C)C)C1", "target": "CDK7 with cyclin H", "test": "enzyme activity", "conditions": "1 µM", "inhibition": "14%"}
{"SMILES": "COC1=C(OC)C(=O)C(C/C=C(\\C)CC/C=C(\\C)CC/C=C(\\C)CC/C=C(\\C)CC/C=C(\\C)CC/C=C(\\C)CC/C=C(\\C)CC/C=C(\\C)CC/C=C(\\C)CCC=C(C)C)=C(C)C1=O", "target": "CDK7 with cyclin H", "test": "enzyme activity, ADP detection", "conditions": "10 µM", "inhibition": "6.6%"}
{"SMILES": "COc1cccc2c(NCc3ccccc3)nc(-n3c(N)nc4ccccc43)nc12", "target": "CDK7", "test": "target engagement in cells, chemoproteomics", "conditions": "20 mM", "inhibition": "2.5%"}
{"SMILES": "O=C(O)c1cc(O)c(O)c(O)c1", "target": "CDK7 with cyclin H", "test": "enzyme activity, ADP detection", "conditions": "10 µM", "inhibition": "-3%"}
{"SMILES": "c1ccc(CNc2nc(N3CCOc4ccccc43)nc3c2CCCC3)cc1", "target": "CDK7", "test": "target engagement in cells, chemoproteomics", "conditions": "20 mM", "inhibition": "-1.7%"}
{"SMILES": "COc1cc(-c2cc(-c3ccc(N4CCNCC4)cc3)cnc2C)cc(OC)c1OC", "target": "CDK7", "test": "enzyme activity", "conditions": "1 µM", "inhibition": "2%"}
